Source: ChEMBL document CHEMBL1144710, “epigenetic multiple ligands: mixed histone/protein methyltransferase, acetyltransferase, and class III deacetylase (sirtuin) inhibitors” (J Med Chem, 2008)
The source made the active and inactive calls. Unless noted, no cut-off for these calls is given here.

Columns and labels:
U-937 [1] = experiment: Induction of granulocytic differentiation in human U937 cells assessed as CD11c expression at 1 uM after 30 hrs; assay type: functional; conditions: 5 uM, in the assay text read “at 5 uM” for “at 1 uM”
How it was run: (§1)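 U937 cells treated for 30 h, then stained with PE-conjugated CD11c (PE mouse IgG1 as control) for 30 min at 4 °C in the dark and resuspended in PBS with PI (0.25 µg/mL). Read-out is percent CD11c-positive/PI-negative cells, with dead PI-positive cells excluded. Coloured compounds limited the top dose to 5 µM or lower.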

RmtA = RmtA (Emericella nidulans, UniProt Q5VLE3); experiment: Inhibition of Aspergillus nidulans RmtA
How it was run: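 Enzyme was GST-RmtA fusion expressed in E. coli BL21 and glutathione-affinity purified (500 ng), preincubated with compound for 15 min at room temperature. Then 20 µg chicken erythrocyte core histones and 0.55 µCi [3H]AdoMet were added, 30 min at 30 °C. Stopped with 25% TCA, filtered, counted by liquid scintillation.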

[2] = biological target: Protein arginine N-methyltransferase 1 (Homo sapiens) (UniProt Q99873); experiment: Inhibition of human recombinant PRMT1 assessed as histone H4 methylation at 50 uM
[3] = biological target: Protein arginine N-methyltransferase 1 (Homo sapiens) (UniProt Q99873); experiment: Inhibition of human recombinant PRMT1 assessed as nuclear ribonucleoprotein Npl3p methylation at 100 uM
How it was run: (§2)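 Recombinant enzymes (0.2 µg) with substrate (0.5 µg: Npl3p for PRMT1, PABP1 for CARM1, histone H3 for SET7), 0.5 µM [3H]AdoMet and 100 µM compound in PBS pH 7.4 with 3.3% v/v DMSO, 90 min at 30 °C. Products separated by 10% SDS-PAGE, transferred to PVDF, detected by fluorography on film overnight.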

[4] = biological target: T1, Histone-arginine methyltransferase CARM1 (Homo sapiens) (UniProt Q86X55); experiment: Inhibition of human recombinant CARM1 assessed as poly(A) binding protein 1 methylation at 100 uM; how it was run: as §2
T1 sequence (whole entry): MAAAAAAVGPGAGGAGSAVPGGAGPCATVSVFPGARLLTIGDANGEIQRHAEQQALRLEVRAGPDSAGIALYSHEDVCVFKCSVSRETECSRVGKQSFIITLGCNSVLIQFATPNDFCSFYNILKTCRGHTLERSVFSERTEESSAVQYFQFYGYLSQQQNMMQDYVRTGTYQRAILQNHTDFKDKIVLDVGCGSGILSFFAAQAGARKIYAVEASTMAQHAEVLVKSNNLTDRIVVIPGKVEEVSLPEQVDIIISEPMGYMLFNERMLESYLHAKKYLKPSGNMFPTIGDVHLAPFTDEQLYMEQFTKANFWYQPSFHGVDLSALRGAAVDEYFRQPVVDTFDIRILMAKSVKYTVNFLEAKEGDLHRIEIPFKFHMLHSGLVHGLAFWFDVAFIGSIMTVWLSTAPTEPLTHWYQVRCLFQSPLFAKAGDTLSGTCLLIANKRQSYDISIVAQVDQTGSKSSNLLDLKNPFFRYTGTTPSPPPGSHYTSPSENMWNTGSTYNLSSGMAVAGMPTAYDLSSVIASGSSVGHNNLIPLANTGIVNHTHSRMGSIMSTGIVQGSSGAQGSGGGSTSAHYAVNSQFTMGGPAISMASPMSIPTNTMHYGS

[5] = biological target: T2, Histone-lysine N-methyltransferase SETD7 (Homo sapiens) (UniProt Q8WTS6); experiment: Inhibition of human recombinant SET7 assessed as histone H3 protein methylation at 100 uM; how it was run: as §2
T2 sequence (whole entry): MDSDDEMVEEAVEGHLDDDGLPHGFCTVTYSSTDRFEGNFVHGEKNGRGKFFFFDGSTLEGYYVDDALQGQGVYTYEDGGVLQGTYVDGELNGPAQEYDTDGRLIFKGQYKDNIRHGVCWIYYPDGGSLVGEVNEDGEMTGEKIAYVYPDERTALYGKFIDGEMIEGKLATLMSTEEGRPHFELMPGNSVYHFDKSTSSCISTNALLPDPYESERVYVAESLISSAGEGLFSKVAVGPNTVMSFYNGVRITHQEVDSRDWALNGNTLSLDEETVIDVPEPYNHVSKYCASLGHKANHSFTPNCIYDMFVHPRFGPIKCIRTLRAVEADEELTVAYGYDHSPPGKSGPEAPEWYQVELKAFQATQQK

U-937 [6] = experiment: Inhibition of histone H4R3 methylation in human U937 cells at 50 uM after 24 hrs; assay type: functional, cell-based
How it was run: (§3)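 U937 cells treated at 50 µM for 24 h. Histones extracted with Triton buffer, then 0.2 M HCl overnight at 4 °C. 3–10 µg run on 15% SDS-PAGE and immunoblotted with anti-monomethyl-H3K4, monomethyl-H4R3 or dimethyl-H3R17 (1:500, overnight 4 °C), ECL detection. Loading controls: total H4 (H3K4), Ponceau Red (Arg marks).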

U-937 [7] = experiment: Inhibition of histone H3R17 methylation in human U937 cells at 50 uM after 24 hrs; assay type: functional, cell-based; how it was run: as §3
U-937 [8] = experiment: Inhibition of human p300/CBP in U937 cells at 50 uM assessed as histone H3 acetylation; assay type: cell-based
How it was run: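 Source was U937 nuclear extract (10 µg per assay) as p300/CBP HAT, with histone H3 substrate and compound at 50 µM or DMSO control for 90 min. Acetyl-H3 detected by indirect ELISA, quantified against acetylated H3 peptide standard curves, […].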

[9] = biological target: T3, NAD-dependent protein deacetylase sirtuin-1 (Homo sapiens) (UniProt Q96EB6); experiment: Inhibition of human SIRT1 at 25 uM
T3 sequence (whole entry): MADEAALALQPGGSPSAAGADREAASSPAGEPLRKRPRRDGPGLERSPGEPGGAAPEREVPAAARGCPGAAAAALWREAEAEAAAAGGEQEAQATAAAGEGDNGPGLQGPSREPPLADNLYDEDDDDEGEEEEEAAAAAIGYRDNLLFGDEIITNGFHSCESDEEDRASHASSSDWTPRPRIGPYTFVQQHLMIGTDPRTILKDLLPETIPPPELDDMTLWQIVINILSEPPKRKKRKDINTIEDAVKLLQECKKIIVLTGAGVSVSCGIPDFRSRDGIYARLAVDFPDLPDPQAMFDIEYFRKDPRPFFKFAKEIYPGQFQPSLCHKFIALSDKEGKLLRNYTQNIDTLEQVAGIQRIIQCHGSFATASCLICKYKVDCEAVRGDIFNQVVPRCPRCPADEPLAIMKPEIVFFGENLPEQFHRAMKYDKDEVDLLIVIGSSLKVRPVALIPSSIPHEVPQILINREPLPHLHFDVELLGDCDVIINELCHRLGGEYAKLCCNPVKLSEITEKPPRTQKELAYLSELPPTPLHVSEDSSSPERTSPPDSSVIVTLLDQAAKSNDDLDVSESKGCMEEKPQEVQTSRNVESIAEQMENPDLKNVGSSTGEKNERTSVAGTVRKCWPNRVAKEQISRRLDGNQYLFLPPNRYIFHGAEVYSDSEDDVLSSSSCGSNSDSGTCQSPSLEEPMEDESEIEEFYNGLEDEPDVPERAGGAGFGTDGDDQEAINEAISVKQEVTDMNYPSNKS
How it was run: (§4)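 Fluorescent two-stage assay. SIRT1 (1 U/well) or SIRT2 (5 U/well) with Fluor de Lys-SIRT1/2 substrate, NAD+ and compound at 25 µM, 37 °C for 2 h. Developer II containing nicotinamide then stopped the reaction and generated signal, read at ex 360/em 460 nm.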

[10] = biological target: T4, NAD-dependent protein deacetylase sirtuin-2 (Homo sapiens) (UniProt Q8IXJ6); experiment: Inhibition of human SIRT2 at 25 uM; how it was run: as §4
T4 sequence (whole entry): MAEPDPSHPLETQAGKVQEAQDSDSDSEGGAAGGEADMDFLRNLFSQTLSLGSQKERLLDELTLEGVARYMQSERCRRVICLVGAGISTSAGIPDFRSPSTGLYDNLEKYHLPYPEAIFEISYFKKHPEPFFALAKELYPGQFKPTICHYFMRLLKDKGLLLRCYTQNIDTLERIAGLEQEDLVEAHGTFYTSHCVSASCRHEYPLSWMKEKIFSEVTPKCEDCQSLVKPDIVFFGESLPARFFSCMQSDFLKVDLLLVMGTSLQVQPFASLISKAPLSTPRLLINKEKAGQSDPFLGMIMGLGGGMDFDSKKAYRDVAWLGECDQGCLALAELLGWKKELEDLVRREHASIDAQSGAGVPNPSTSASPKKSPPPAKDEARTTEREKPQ

U-937 [11] = experiment: Cell cycle arrest in human U937 cells assessed as accumulation at S phase at 25 uM after 30 hrs; assay type: functional, cell-based
How it was run: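 U937 cells in RPMI with 10% fetal calf serum, HEPES and glutamine, kept at 200000 cells/mL; treated at 25 µM for 30 h, then the distribution across cell cycle phases was analysed.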

U-937 [12] = experiment: Induction of apoptosis in human U937 cells at 25 uM after 30 hrs; assay type: functional
How it was run: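 Apoptosis read as caspase 3 activation by FACS, in U937 cells (RPMI, 10% fetal calf serum, 200000 cells/mL) exposed to 25 µM for 30 h.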

U-937 [13] = experiment: Induction of granulocytic differentiation in human U937 cells assessed as CD11c expression at 5 uM after 30 hrs; assay type: functional; how it was run: as §1
U-937 [14] = experiment: Inhibition of histone H3K4 methylation in human U937 cells at 50 uM after 24 hrs; assay type: functional, cell-based; how it was run: as §3

Sequence of Protein arginine N-methyltransferase 1 (Homo sapiens) (Q99873 whole entry, looked up): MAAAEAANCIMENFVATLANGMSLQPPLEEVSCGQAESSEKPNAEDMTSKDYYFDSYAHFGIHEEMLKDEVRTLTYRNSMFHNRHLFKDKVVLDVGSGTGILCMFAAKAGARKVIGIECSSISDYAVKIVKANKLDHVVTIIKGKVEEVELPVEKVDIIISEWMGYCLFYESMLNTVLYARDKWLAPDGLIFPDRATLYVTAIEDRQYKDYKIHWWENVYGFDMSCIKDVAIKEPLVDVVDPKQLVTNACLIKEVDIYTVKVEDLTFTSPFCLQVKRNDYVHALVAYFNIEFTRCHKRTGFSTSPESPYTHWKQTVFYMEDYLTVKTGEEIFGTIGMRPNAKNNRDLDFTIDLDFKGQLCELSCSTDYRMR
Sequence of RmtA (Q5VLE3 whole entry, the tested form may be a part): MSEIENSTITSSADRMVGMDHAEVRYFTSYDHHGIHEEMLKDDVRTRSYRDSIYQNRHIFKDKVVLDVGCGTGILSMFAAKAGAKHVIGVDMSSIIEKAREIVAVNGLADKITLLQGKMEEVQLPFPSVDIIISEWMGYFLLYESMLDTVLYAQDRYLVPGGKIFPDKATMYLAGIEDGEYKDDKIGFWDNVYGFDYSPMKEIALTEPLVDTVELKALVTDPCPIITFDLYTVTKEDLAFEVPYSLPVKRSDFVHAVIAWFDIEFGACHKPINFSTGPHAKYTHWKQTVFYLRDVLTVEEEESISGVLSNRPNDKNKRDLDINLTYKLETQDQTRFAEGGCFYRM

IC50 (RmtA)	inhibition [2]	Activity [3]	Activity [4]	Activity [5]	inhibition [9]	inhibition [10]	Activity [2]	Activity [9]	Activity [10]	Structure (SMILES)	Activity (U-937 [1])	Activity (U-937 [6])	Activity (U-937 [7])	inhibition (U-937 [8])	Activity (U-937 [11])	Activity (U-937 [12])	Activity (U-937 [13])	Activity (U-937 [14])	Activity (U-937 [8])
61.4 µM	86%	Active	Active	Active	2%	0%	–	–	–	O=C(Nc1cccc(NC(=O)c2cc(Br)c(O)c(Br)c2)c1)c1cc(Br)c(O)c(Br)c1	inactive	Active	Active	83%	–	–	–	–	–
48 µM	70%	Active	Active	Active	52%	61%	–	–	–	O=C(/C=C/c1cc(Br)c(O)c(Br)c1)CC(=O)/C=C/c1cc(Br)c(O)c(Br)c1	–	Active	Active	58%	Active	10.5%	33%	–	–
162 µM	–	Active	Active	–	–	–	inactive	inactive	inactive	O=C(/C=C/c1ccc(O)c(Br)c1)/C=C/c1ccc(O)c(Br)c1	–	inactive	inactive	–	–	–	–	inactive	inactive
14 µM	44%	Active	Active	Active	50%	56%	–	–	–	O=C1/C(=C/c2cc(Br)c(O)c(Br)c2)CCC/C1=C\c1cc(Br)c(O)c(Br)c1	–	Active	Active	96%	Active	2%	70.9%	Active	–
40 µM	17%	Active	Active	Active	60%	65%	–	–	–	O=C(/C=C/c1ccc(O)c(Br)c1)/C=C/c1cc(Br)c(O)c(Br)c1	–	Active	Active	62%	Active	1%	68.1%	inactive	–
40 µM	36%	inactive	inactive	–	35%	38%	–	–	–	O=C(/C=C/c1ccc(O)c(Br)c1)c1cc(Br)c(O)c(Br)c1	–	Active	Active	0%	–	–	–	Active	–
29 µM	61%	inactive	inactive	–	35%	37%	–	–	–	O=C(/C=C/c1cc(Br)c(O)c(Br)c1)c1cc(Br)c(O)c(Br)c1	–	Active	Active	16%	–	–	–	Active	–
–	–	–	–	–	–	–	–	–	–	CC(NC(=O)c1ccccc1/N=C/c1c(O)ccc2ccccc12)c1ccccc1 (stereo unspecified) [SIRTINOL]	–	–	–	–	–	7.5%	7.5%	–	–
13.8 µM	38%	Active	Active	Active	13%	9%	–	–	–	O=C(Nc1cc(Br)c(O)c(Br)c1)c1cccc(C(=O)Nc2cc(Br)c(O)c(Br)c2)c1	inactive	Active	Active	81%	–	–	–	–	–
37 µM	31%	Active	Active	Active	45%	56%	–	–	–	O=C(/C=C/c1cc(Br)c(O)c(Br)c1)c1ccc(C(=O)/C=C/c2cc(Br)c(O)c(Br)c2)cc1	inactive	Active	Active	0%	–	–	–	–	–
